The results in this text go back to ChEMBL document CHEMBL1153437, “Inhibition of monoamine oxidase B by N-methyl-2-phenylmaleimides” (Bioorg Med Chem, 2009).

Data set [1] is described as follows: Inhibition of MAO-B in baboon liver microsome assessed as MMDP+ formation. In kind it is microsomes, Papio hamadryas. In outline:
(§1)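 Baboon liver mitochondrial fraction (0.15 mg protein/mL) as MAO-B source; substrate MMTP 30–120 µM with varied inhibitor concentrations, 4% DMSO cosolvent. Incubation at 37 °C for 10 min, stopped with perchloric acid, centrifuged; MMDP⁺ read at 420 nm (ε 25,000 M⁻¹). Ki from the x-intercept of a replot of Lineweaver–Burk slopes versus inhibitor concentration; single determination, replot R² ≥0.99.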
In general terms: Liver microsomes are a subcellular fraction often used to study metabolism.

Data set [2] can be described thus: Stability in pH 7.4 sodium phosphate buffer assessed as hydrolysis at 100 uM after 30 mins. In kind it is physicochemical. As to conditions: read-out: Activity. The essentials: (§2)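 Compound (100 µM, or 10 µM where stated) in 100 mM sodium phosphate buffer, pH 6.4–8.0, with 4% DMSO, held at 37 °C in quartz cuvettes. UV–vis spectra (230–500 nm) recorded at intervals. Remaining compound was calculated from the loss of absorbance at its longest-wavelength maximum (337–354 nm) using its molar absorptivity; hydrolysis is expressed as percent.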

Data set [3] is filed under the species Papio hamadryas. Description: Inhibition of MAO-B in baboon liver microsome assessed as MMDP+ formation at 14 uM up to 60 mins. In kind it is microsomes. In outline:
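Baboon liver mitochondria (0.3 mg protein/mL) preincubated with inhibitor (14 µM) in 100 mM sodium phosphate pH 7.4 at 37 °C for 0, 15, 30 or 60 min. Then diluted to 0.15 mg protein/mL (inhibitor 7 µM final) with MMTP 90 µM and incubated 15 min at 37 °C. Perchloric acid stop, MMDP⁺ read at 420 nm; triplicate, mean ± SEM.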

Data set [4] can be described thus: Stability in pH 6.4 to 8 phosphate buffer at 100 uM. Type of data set: physicochemical. The note with it: pH 6.4, 100 µM. The essentials: as §2
Data set [5] is described as follows: Stability in pH 6.4 to 8 phosphate buffer at 100 uM up to 360 mins. In kind it is physicochemical. As to conditions: pH 6.4, 6 h. The essentials:
as §2

The nature of data set [6]: Stability in pH 7 sodium phosphate buffer assessed as hydrolysis at 100 uM at 360 mins. In kind it is physicochemical. The note with it: read-out: Activity. In outline: as §2
Data set [7] is described as follows: Stability in pH 7.4 sodium phosphate buffer assessed as hydrolysis at 100 uM at 360 mins. In kind it is physicochemical. The note with it: read-out: Activity. The essentials:
as §2

Data set [8] is described as follows: Stability in pH 8 sodium phosphate buffer assessed as hydrolysis at 100 uM at 360 mins. Type of data set: physicochemical. The note with it: read-out: Activity. In outline: as §2
Data set [9] can be described thus: Stability in pH 7.4 sodium phosphate buffer assessed as hydrolysis at 10 uM after 30 mins. Type of data set: physicochemical. As to conditions: read-out: Activity. The essentials: as §2
Data set [10] deals with T1, Amine oxidase [flavin-containing] B (Homo sapiens, UniProt P27338).
T1 sequence (P27338 whole entry): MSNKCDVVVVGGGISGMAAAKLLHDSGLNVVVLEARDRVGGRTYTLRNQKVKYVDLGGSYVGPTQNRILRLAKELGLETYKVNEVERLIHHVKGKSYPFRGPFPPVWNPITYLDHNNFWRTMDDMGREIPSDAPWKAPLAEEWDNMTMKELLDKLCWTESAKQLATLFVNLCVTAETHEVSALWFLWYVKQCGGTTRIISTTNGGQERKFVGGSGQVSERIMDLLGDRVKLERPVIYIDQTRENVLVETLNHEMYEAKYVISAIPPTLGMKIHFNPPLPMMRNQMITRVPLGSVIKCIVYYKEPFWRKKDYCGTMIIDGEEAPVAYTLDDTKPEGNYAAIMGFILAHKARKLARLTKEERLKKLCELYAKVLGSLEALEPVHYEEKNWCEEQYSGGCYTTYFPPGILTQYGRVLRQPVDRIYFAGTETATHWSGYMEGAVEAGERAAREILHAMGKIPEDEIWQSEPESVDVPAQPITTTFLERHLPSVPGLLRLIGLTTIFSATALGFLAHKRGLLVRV
Description: Inactivation of human […] assessed as half time at 0.8 mM. As to conditions: 800 µM.

The species entered for data set [11] is Papio hamadryas. The data set is described as follows: Competitive inhibition of MAO-B in baboon liver microsome by Lineweaver-Burke plot. In kind it is microsomes. In outline:
as §1

Data set [12] is filed under the species Papio hamadryas. The data set is described as follows: Inhibition of MAO-B in baboon liver microsome assessed as MMDP+ formation at 13 uM after 30 mins relative to control; values are per cent of control.
Data set [13] is filed under the species Papio hamadryas. The data set is described as follows: Inhibition of MAO-B in baboon liver microsome assessed as MMDP+ formation at 13 uM after 60 mins relative to control; values are per cent of control.
Data set [14] is filed under the species Papio hamadryas. Description: Inhibition of MAO-B in baboon liver microsome assessed as MMDP+ formation at 13 uM after 120 mins relative to control; values are per cent of control.
The species named for data set [15] is Papio hamadryas. The data set is described as follows: Inhibition of MAO-B in baboon liver microsome assessed as MMDP+ formation at 13 uM after 180 mins relative to control; values are per cent of control.
For data set [16], the species on record is Papio hamadryas. Description: Inhibition of MAO-B in baboon liver microsome assessed as MMDP+ formation at 13 uM after 240 mins relative to control; values are per cent of control.

Calls of active or inactive are those of the source. The calls are words filed in the database; no cut-off is given here.

As usually defined, the Ki is the equilibrium dissociation constant of an inhibitor or competing ligand from its target. For the compound `CN1C(=O)C=C(c2cccc(Br)c2)C1=O`, the Ki in data set [1] was 6.99 µM. The degraded at 0.5 h, 100 µM in data set [2] was 40%.
Turning to `CN1C(=O)C=C(c2cccc(C(F)(F)F)c2)C1=O`, in [1], the inhibitory constant (Ki) was 11 µM. The degraded at 0.5 h, 100 µM in [2] was 40%.
Turning to `COc1cccc(C2=CC(=O)N(C)C2=O)c1`, in [1], the Ki stood at 8.56 µM. Besides, the degraded at 0.5 h, 100 µM in data set [2] turned out to be 40%.
For `Cc1cccc(C2=CC(=O)N(C)C2=O)c1`, the inhibition constant Ki in data set [1] was found to be 8.6 µM. Further, the degraded at 0.5 h, 100 µM in data set [2] is 40%.
Turning to `CN1C(=O)C=C(c2ccccc2)C1=O`, the result in the data set listed under Papio hamadryas [3] was inactive. Further, the Ki in [1] was found to be 3.49 µM. Further, the Activity result in data set [4] and in data set [5] was “Stable” each time. Further, the degraded at 6 h, 100 µM is 13% in data set [6], 31.4% in data set [7] and 73.8% in [8]. The degraded at 0.5 h, 100 µM in [2] is 2.8%. Also, the degraded at 0.5 h, 10 µM in data set [9] was 1%.
Take `CCN1C(=O)C=CC1=O` [N-ETHYLMALEIMIDE]: the Time in data set [10] was 8 h.
As a reminder, the residual activity is the signal under treatment as a percentage of the control signal. For `CN1C(=O)C=C(c2cccc(Cl)c2)C1=O`, the Ki in data set [1] is 6.66 µM. The result in the data set listed under Papio hamadryas [11] was Active. For the same compound, in [2], the degraded at 0.5 h, 100 µM was 40%. For the same compound, the residual activity in the data set listed under Papio hamadryas [12] turned out to be 52%; in the data set filed under Papio hamadryas [13], 66%; in the data set listed under Papio hamadryas [14], 68%; in the data set filed under Papio hamadryas [15], 80%; in the data set filed under Papio hamadryas [16] it was 84%.
`CN1C(=O)C=C(c2cccc(F)c2)C1=O`: in data set [1], the Ki was 5.73 µM. Moreover, in data set [2], the degraded at 0.5 h, 100 µM amounted to 40%.
